# Columns and labels:
# Trichophyton benhamiae = assay: In vitro evaluation of minimum inhibitory concentration against Trichophyton mentagrophytes 23; format: functional, Arthroderma benhamiae
# In short: (§1)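 Stocks are 800 μg/mL in 50% ethanol. Each plate gets 10 μL of inoculum at 10^5 cfu/mL. Incubation at 25 °C, 48 h for yeasts and 120 h for dermatophytes and molds. Organisms are ATCC strains or clinical isolates.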
# Mus sp. [1] = assay: In vivo evaluation of % survival rate after peroral administration on 3rd day at dose 2.5 mg/kg; format: functional; settings: route oral, 2.5 mg/kg
# Kluyveromyces marxianus [2] = assay: In vivo Evaluation of minimum inhibitory concentration against Candida pseudotropicalis 13; format: functional; in short: as §1
# Nannizzia gypsea = assay: In vitro evaluation of minimum inhibitory concentration against Microsporum gypseum 22; format: functional; in short: as §1
# [3] = test system: Meyerozyma guilliermondii; assay: In vitro evaluation of minimum inhibitory concentration against Candida guilliermondii 26; format: functional; in short: as §1
# Candida albicans [4] = assay: In vivo evaluation of minimum inhibitory concentration against Candida albicans 60; format: functional
# In short: (§2)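 Broth macrodilution MIC following NCCLS M27-P, in RPMI-1640 buffered with 0.165 M MOPS. Fluconazole was dissolved in water and other drugs in DMSO. C. parapsilosis ATCC 22019 served as the reference strain in every run. MIC was the lowest concentration giving turbidity at or below the 80% inhibition standard.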
# Mus sp. [5] = assay: In vivo evaluation of % survival rate after peroral administration on 7th day at dose 2.5 mg/kg; format: functional; settings: route oral, 2.5 mg/kg
# Mus sp. [6] = assay: In vivo evaluation of % survival rate after peroral administration on 5th day at dose 2.5 mg/kg; format: functional; settings: route oral, 2.5 mg/kg
# Aspergillus fumigatus = assay: In vitro evaluation of minimum inhibitory concentration against Aspergillus fumigatus 33; format: functional; in short: as §1
# Candida albicans [7] = assay: In vivo evaluation of minimum inhibitory concentration against Candida albicans 406; format: functional; in short: as §2
# Candida albicans [8] = assay: In vitro evaluation of minimum inhibitory concentration against Candida albicans 76; format: functional; in short: as §1
# Pichia kudriavzevii [9] = assay: In vitro evaluation of minimum inhibitory concentration against Candida krusei 70; format: functional; in short: as §1
# Nakaseomyces glabratus [10] = assay: In vitro evaluation of minimum inhibitory concentration against Torulopsis glabrata 78; format: functional; in short: as §1
# Microsporum canis = assay: In vitro evaluation of minimum inhibitory concentration against Microsporum canis 47; format: functional; in short: as §1
# Mus sp. [11] = assay: In vivo evaluation of % survival rate after peroral administration on 9th day at dose 2.5 mg/kg; format: functional; settings: route oral, 2.5 mg/kg
# Trichophyton rubrum = assay: In vitro evaluation of minimum inhibitory concentration against Trichophyton rubrum 90; format: functional; in short: as §1
# Candida parapsilosis [12] = assay: In vitro evaluation of minimum inhibitory concentration against Candida parapsilosis 61; format: functional; in short: as §1
# Cryptococcus neoformans [13] = assay: Evaluation of In vitro antifungal activity against Cryptococcus neoformans 87 by broth macro dilution method; format: functional
# In short: (§3)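 Yeast MIC and MFC by broth macrodilution per NCCLS M27-P in RPMI-1640 buffered with 0.165 M MOPS. Fluconazole in sterile water, other drugs in DMSO. C. parapsilosis ATCC 22019 is the reference strain in each run. MIC is the lowest concentration with turbidity ≤ the 80% inhibition standard. For MFC, 0.04 mL from clear tubes is plated on Sabouraud agar; MFC is the lowest concentration giving ≤1 colony.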
# Nakaseomyces glabratus [14] = assay: Evaluation of In vitro antifungal activity against Torulopsis glabrata 78 by broth macro dilution method; format: functional; in short: as §3
# Kluyveromyces marxianus [15] = assay: In vitro evaluation of minimum inhibitory concentration against Candida pseudotropicalis 13; format: functional; settings: Kluyveromyces marxianus; read-out: MIC; in short: as §1
# Pichia kudriavzevii [16] = assay: Evaluation of In vitro antifungal activity against Candida krusei 70 by broth macro dilution method; format: functional; in short: as §3
# Candida albicans [17] = assay: Evaluation of In vitro antifungal activity against Candida albicans 31 by broth macro dilution method; format: functional; in short: as §3
# Kluyveromyces marxianus [18] = assay: Evaluation of In vitro antifungal activity against Candida pseudotropicalis ATCC 28838 by broth macro dilution method; format: functional; in short: as §3
# Rhodotorula mucilaginosa = assay: In vitro evaluation of minimum inhibitory concentration against Rhodotorula rubra 16; format: functional; settings: Rhodotorula mucilaginosa; read-out: MIC; in short: as §1
# Candida parapsilosis [19] = assay: Evaluation of In vitro antifungal activity against Candida parapsilosis C74 by broth macro dilution method; format: functional; settings: Lodderomyces parapsilosis; in short: as §3
# Candida albicans [20] = assay: […] Evaluation of minimum inhibitory concentration against Candida albicans 406; format: functional; in short: as §1
# Pichia kudriavzevii [21] = assay: Evaluation of In vitro antifungal activity against Candida krusei C64 by broth macro dilution method; format: functional; in short: as §3
# Candida albicans [22] = assay: Evaluation of In vitro antifungal activity against Candida albicans 406 by broth macro dilution method; format: functional; in short: as §3
# Candida albicans [23] = assay: Evaluation of In vitro antifungal activity against Candida albicans 76 by broth macro dilution method; format: functional; in short: as §3
# Kluyveromyces marxianus [24] = assay: Evaluation of In vitro antifungal activity against yeasts by broth macro dilution method; format: functional; in short: as §3
# Aspergillus niger = assay: In vitro evaluation of minimum inhibitory concentration against Aspergillus niger 18; format: functional; settings: Aspergillus niger; read-out: MIC; in short: as §1
# [25] = test system: Meyerozyma guilliermondii; assay: Evaluation of In vitro antifungal activity against Candida guilliermondii 26 by broth macro dilution method; format: functional; in short: as §3
# Aspergillus flavus = assay: In vitro evaluation of minimum inhibitory concentration against Aspergillus flavus 19; format: functional; settings: Aspergillus flavus; read-out: MIC; in short: as §1
# Candida albicans [26] = assay: Evaluation of In vitro antifungal activity against Candida albicans C56 by broth macro dilution method; format: functional; in short: as §3
# Candida parapsilosis [27] = assay: Evaluation of In vitro antifungal activity against Candida parapsilosis ATCC 141095 by broth macro dilution method; format: functional; settings: Lodderomyces parapsilosis; in short: as §3
# Candida parapsilosis [28] = assay: Evaluation of In vitro antifungal activity against Candida parapsilosis C292 by broth macro dilution method; format: functional; settings: Lodderomyces parapsilosis; in short: as §3
# Candida albicans [29] = assay: Evaluation of In vitro antifungal activity against Candida albicans 60 by broth macro dilution method
# Candida tropicalis [30] = assay: Evaluation of In vitro antifungal activity against Candida tropicalis 50 by broth macro dilution method; format: functional; in short: as §3
# Candida tropicalis [31] = assay: Evaluation of In vitro antifungal activity against Candida tropicalis 2.11 by broth macro dilution method; format: functional; in short: as §3
# Candida albicans [32] = assay: Evaluation of In vitro antifungal activity against Candida albicans C52 by broth macro dilution method; format: functional; in short: as §3
# Candida parapsilosis [33] = assay: Evaluation of In vitro antifungal activity against Candida parapsilosis 2.07 by broth macro dilution method; format: functional; settings: Lodderomyces parapsilosis; in short: as §3
# Candida parapsilosis [34] = assay: Evaluation of In vitro antifungal activity against Candida parapsilosis ATCC 22019 by broth macro dilution method; format: functional; settings: Lodderomyces parapsilosis; in short: as §3
# Cryptococcus neoformans [35] = assay: Evaluation of In vitro antifungal activity against Cryptococcus neoformans 74 by broth macro dilution method; format: functional; in short: as §3
# Candida tropicalis [36] = assay: In vitro evaluation of minimum inhibitory concentration against Candida tropicalis 2.11; format: functional; settings: Candida tropicalis; read-out: MIC; in short: as §1
# Candida albicans [37] = assay: Evaluation of In vitro antifungal activity against Candida albicans 2.01 by broth macro dilution method; format: functional; in short: as §3
# Candida albicans [38] = assay: Evaluation of […] antifungal activity against Candida albicans 60 by broth macro dilution method; format: functional; in short: as §3
# Candida albicans [39] = assay: […] Evaluation of minimum inhibitory concentration against Candida albicans 60; format: functional; in short: as §1
# Candida albicans [40] = assay: Evaluation of In vitro antifungal activity against Candida albicans ATCC 10231 by broth macro dilution method; format: functional; in short: as §3
smiles,measurement,setting,value
C[C@H]1N(C(=O)c2ccc(C(F)(F)F)cc2)CCO[C@@]1(Cn1cncn1)c1ccc(F)cc1F (stereo in doubt; (+)-41),MIC,Trichophyton benhamiae,>80 µg/mL
same,Survival,Mus sp. [1],10%
same,MIC,Kluyveromyces marxianus [2],10 µg/mL
same,MIC,Nannizzia gypsea,>80 µg/mL
same,MIC,[3],>80 µg/mL
same,MIC,Candida albicans [4],>80 µg/mL
same,Survival,Mus sp. [5],0%
same,Survival,Mus sp. [6],0%
same,MIC,Aspergillus fumigatus,>80 µg/mL
same,MIC,Candida albicans [7],>80 µg/mL
same,MIC,Candida albicans [8],>80 µg/mL
same,MIC,Pichia kudriavzevii [9],>80 µg/mL
same,MIC,Nakaseomyces glabratus [10],>80 µg/mL
same,MIC,Microsporum canis,>80 µg/mL
same,Survival,Mus sp. [11],0%
same,MIC,Trichophyton rubrum,80 µg/mL
same,MIC,Candida parapsilosis [12],>80 µg/mL
CC(=O)N1CCN(c2ccc(OC[C@H]3CO[C@](Cn4ccnc4)(c4ccc(Cl)cc4Cl)O3)cc2)CC1 [KETOCONAZOLE],MFC,Cryptococcus neoformans [13],16 µg/mL
same,MIC,Cryptococcus neoformans [13],2 µg/mL
same,MIC,"Trichophyton benhamiae; Trichophyton benhamiae, read-out: MIC",5 µg/mL
same,MFC,Nakaseomyces glabratus [14],> 16 µg/mL
same,MIC,Nakaseomyces glabratus [14],8 µg/mL
same,MIC,Kluyveromyces marxianus [15],10 µg/mL
same,MFC,Pichia kudriavzevii [16],4 µg/mL
same,MIC,Pichia kudriavzevii [16],2 µg/mL
same,MFC,Candida albicans [17],> 16 µg/mL
same,MIC,Candida albicans [17],< 0.031 µg/mL
same,MFC,Kluyveromyces marxianus [18],> 16 µg/mL
same,MIC,Rhodotorula mucilaginosa,0.07 µg/mL
same,MFC,Candida parapsilosis [19],0.25 µg/mL
same,MIC,Candida parapsilosis [19],0.063 µg/mL
same,MIC,Candida albicans [20],< 0.03 µg/mL
same,MFC,Pichia kudriavzevii [21],8 µg/mL
same,MIC,Pichia kudriavzevii [21],2 µg/mL
same,MFC,Candida albicans [22],> 16 µg/mL
same,MIC,Candida albicans [22],0.063 µg/mL
same,MFC,Candida albicans [23],> 16 µg/mL
same,MIC,Candida albicans [23],< 0.031 µg/mL
same,MIC,Kluyveromyces marxianus [24],0.063 µg/mL
same,MIC,Aspergillus niger,40 µg/mL
same,MIC,"Nannizzia gypsea; Nannizzia gypsea, read-out: MIC",0.63 µg/mL
same,MIC,"[3]; Meyerozyma guilliermondii, read-out: MIC",< 0.03 µg/mL
same,MFC,[25],4 µg/mL
same,MIC,[25],0.125 µg/mL
same,MIC,Aspergillus flavus,2.5 µg/mL
same,MIC,"Aspergillus fumigatus; Aspergillus fumigatus, read-out: MIC",5 µg/mL
same,MIC,"Candida albicans [8]; Candida albicans, read-out: MIC",0.15 µg/mL
same,MIC,"Pichia kudriavzevii [9]; Pichia kudriavzevii, read-out: MIC",1.25 µg/mL
same,MIC,"Nakaseomyces glabratus [10]; Nakaseomyces glabratus, read-out: MIC",1.25 µg/mL
same,MFC,Candida albicans [26],> 16 µg/mL
same,MIC,Candida albicans [26],< 0.031 µg/mL
same,MFC,Candida parapsilosis [27],16 µg/mL
same,MIC,Candida parapsilosis [27],0.5 µg/mL
same,MIC,"Microsporum canis; Microsporum canis, read-out: MIC",2.5 µg/mL
same,MFC,Candida parapsilosis [28],16 µg/mL
same,MIC,Candida parapsilosis [28],0.125 µg/mL
same,MFC,Candida albicans [29],> 16 µg/mL
same,MFC,Candida tropicalis [30],> 16 µg/mL
same,MIC,Candida tropicalis [30],2 µg/mL
same,MFC,Candida tropicalis [31],8 µg/mL
same,MIC,Candida tropicalis [31],0.25 µg/mL
same,MIC,"Trichophyton rubrum; Trichophyton rubrum, read-out: MIC",1.25 µg/mL
same,MFC,Candida albicans [32],> 16 µg/mL
same,MIC,Candida albicans [32],< 0.031 µg/mL
same,MFC,Candida parapsilosis [33],> 16 µg/mL
same,MIC,Candida parapsilosis [33],0.063 µg/mL
same,MFC,Candida parapsilosis [34],4 µg/mL
same,MIC,Candida parapsilosis [34],0.063 µg/mL
same,MFC,Cryptococcus neoformans [35],1 µg/mL
same,MIC,Cryptococcus neoformans [35],< 0.031 µg/mL
same,MIC,Candida tropicalis [36],2.5 µg/mL
same,MFC,Candida albicans [37],> 16 µg/mL
same,MIC,Candida albicans [37],0.063 µg/mL
same,MIC,Candida albicans [38],< 0.031 µg/mL
same,MIC,Candida albicans [39],< 0.03 µg/mL
same,MIC,"Candida parapsilosis [12]; Lodderomyces parapsilosis, read-out: MIC",0.07 µg/mL
same,MFC,Candida albicans [40],> 16 µg/mL
same,MIC,Candida albicans [40],0.063 µg/mL

# — ChEMBL document CHEMBL1128448, “Synthesis and antifungal activity of new azole derivatives containing an N-acylmorpholine ring” (1995)
